Experimental data from ChEMBL document CHEMBL5032512, “A Photohormone for Light-Dependent Control of PPARα in Live Cells” (J Med Chem, 2021).
Calls of active or inactive are those of the source. No cut-off for these calls is given here.

Columns and labels:
[1] = target: T1, Peroxisome proliferator-activated receptor delta (Homo sapiens) (UniProt Q03181); test: Agonist activity at Gal4-fused human PPARdelta LBD transfected in HEK293T cells assessed as maximal relative activation incubated for 14 to 16 hrs by dual-Glo luciferase assay relative to L165,041; type: cell-based; conditions: time 14-16 hrs
T1 sequence (whole entry): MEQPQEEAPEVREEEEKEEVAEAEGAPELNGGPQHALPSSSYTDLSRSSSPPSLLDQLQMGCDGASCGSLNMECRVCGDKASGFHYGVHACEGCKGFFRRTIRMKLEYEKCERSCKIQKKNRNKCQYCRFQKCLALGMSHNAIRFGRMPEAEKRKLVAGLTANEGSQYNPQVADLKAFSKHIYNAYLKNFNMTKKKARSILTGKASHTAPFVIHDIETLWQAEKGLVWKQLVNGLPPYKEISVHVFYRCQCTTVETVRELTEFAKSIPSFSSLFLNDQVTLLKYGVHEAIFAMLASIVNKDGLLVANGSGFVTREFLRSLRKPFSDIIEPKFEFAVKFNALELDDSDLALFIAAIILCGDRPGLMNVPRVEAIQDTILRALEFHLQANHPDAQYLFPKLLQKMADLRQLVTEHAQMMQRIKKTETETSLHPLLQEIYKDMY
How it was run: (§1)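 HEK293T cells transiently transfected with pFR-Luc, pRL-SV40 and Gal4 fusion of human PPAR hinge region plus LBD. Compound added 5 h later in Opti-MEM with 0.1% DMSO, then left overnight (14−16 h). Dual-Glo firefly/Renilla luciferase read, giving RLU. Fold activation is taken against the DMSO control. Max relative activation is set against 1 μM GW7647 (α) or L165,041 (δ). EC50 from a four-parameter fit. Duplicates, ≥3 independent runs.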

[2] = target: T2, Peroxisome proliferator-activated receptor gamma (Homo sapiens, UniProt P37231); test: Agonist activity at Gal4-fused human PPARgamma LBD transfected in HEK293T cells assessed as transcriptional activation incubated for 14 to 16 hrs by dual-Glo luciferase assay; type: cell-based
T2 sequence (P37231 whole entry): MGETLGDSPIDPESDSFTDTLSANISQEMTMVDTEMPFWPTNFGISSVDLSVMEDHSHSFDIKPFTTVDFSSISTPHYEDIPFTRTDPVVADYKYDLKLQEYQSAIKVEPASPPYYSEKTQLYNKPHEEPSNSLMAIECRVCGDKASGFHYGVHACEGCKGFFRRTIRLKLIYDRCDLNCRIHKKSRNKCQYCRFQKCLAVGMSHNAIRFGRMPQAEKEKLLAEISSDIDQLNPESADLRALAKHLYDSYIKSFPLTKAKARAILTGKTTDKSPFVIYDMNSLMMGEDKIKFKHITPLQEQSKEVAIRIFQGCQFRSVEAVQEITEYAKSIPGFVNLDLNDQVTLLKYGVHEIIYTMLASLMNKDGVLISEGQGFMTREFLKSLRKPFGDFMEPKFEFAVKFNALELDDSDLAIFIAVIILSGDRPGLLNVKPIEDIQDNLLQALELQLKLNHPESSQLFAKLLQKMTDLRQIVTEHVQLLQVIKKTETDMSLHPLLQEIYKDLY

[3] = target: T3, Peroxisome proliferator-activated receptor alpha (Homo sapiens, UniProt Q07869); test: Agonist activity at Gal4-fused human PPARalpha LBD transfected in HEK293T cells assessed as transcriptional activation incubated for 14 to 16 hrs by dual-Glo luciferase assay; type: cell-based; how it was run: as §1
T3 sequence (Q07869 whole entry): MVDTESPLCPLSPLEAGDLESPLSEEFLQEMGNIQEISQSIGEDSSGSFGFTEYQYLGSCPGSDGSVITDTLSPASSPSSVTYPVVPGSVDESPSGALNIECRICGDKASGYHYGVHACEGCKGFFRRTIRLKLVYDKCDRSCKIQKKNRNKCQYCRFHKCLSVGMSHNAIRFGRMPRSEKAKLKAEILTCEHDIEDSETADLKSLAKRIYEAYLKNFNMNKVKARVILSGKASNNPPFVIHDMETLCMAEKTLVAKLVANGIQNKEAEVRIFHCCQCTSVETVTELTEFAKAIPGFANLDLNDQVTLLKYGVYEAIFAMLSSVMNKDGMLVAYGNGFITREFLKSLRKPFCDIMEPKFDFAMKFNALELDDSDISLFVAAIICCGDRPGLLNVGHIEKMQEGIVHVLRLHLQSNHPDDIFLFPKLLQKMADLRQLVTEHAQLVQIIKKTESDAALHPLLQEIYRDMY

[4] = target: T4, Peroxisome proliferator-activated receptor alpha (Homo sapiens) (UniProt Q07869); test: Agonist activity at Gal4-fused human PPARalpha LBD transfected in HEK293T cells assessed as maximal relative activation incubated for 14 to 16 hrs by dual-Glo luciferase assay relative to GW7647; type: cell-based; conditions: time 14-16 hrs; how it was run: as §1
T4 sequence (whole entry): T3 sequence (Q07869 whole entry)

[5] = target: T5, Peroxisome proliferator-activated receptor delta (Homo sapiens, UniProt Q03181); test: Agonist activity at Gal4-fused human PPARdelta LBD transfected in HEK293T cells assessed as transcriptional activation incubated for 14 to 16 hrs by dual-Glo luciferase assay; type: cell-based; how it was run: as §1
T5 sequence (Q03181 whole entry): T1 sequence (whole entry)

[6] = Photostability of compound assessed as photochemical switch by measuring trans-isoform at 50 uM incubated for 8 hrs followed by irradiation with 460 nm UV light for 3 mins by HPLC analysis; type: physicochemical
[7] = Photostability of compound assessed as photochemical switch by measuring cis-isoform at 50 uM incubated for 8 hrs followed by irradiation with 365 nm UV light for 3 mins by HPLC analysis; type: physicochemical
[8] = target: T4, Peroxisome proliferator-activated receptor alpha (Homo sapiens); test: Agonist activity at human Gal4-PPARalpha transfected in HEK293T cells assessed as increase in mCherry fluorescence at 10 nM incubated for 8 hrs followed by irradiation with 460 nm UV light for 3 mins by fluorescence based analysis; type: cell-based; conditions: filed as agonist
How it was run: (§2)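 Live HEK293T cells carrying UAS-mCherry-NLS plus Gal4-PPARα-LBD were treated with compound in 0.1% DMSO. mCherry read (ex 585, em 610 nm) hourly from 8 to 24 h and at 36 h. At 8 h, isomers switched by 3 min illumination at 365 or 460 nm. cis state held by Cell DISCO. Fold intensity against DMSO. n = 3.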

[9] = target: T1, Peroxisome proliferator-activated receptor delta (Homo sapiens); test: Agonist activity at human Gal4-PPARdelta transfected in HEK293T cells assessed as increase in eGFP fluorescence at 300 nM incubated for 40 hrs by fluorescence microscopic analysis; type: cell-based
How it was run: (§3)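 HEK293T cells transfected separately with UAS-mCherry-NLS plus Gal4-PPARα-LBD, or […]-GFP plus Gal4-PPARδ-LBD. Cells pooled 5 h later and reseeded with compound in 0.1% DMSO. cis form preirradiated 3 min at 365 nm, then held with 75 ms 370 nm pulses every 15 s. Microscope images taken at 40 h. Integrated density set against 1 μM reference agonist. Duplicates, two independent runs.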

[10] = target: T4, Peroxisome proliferator-activated receptor alpha (Homo sapiens); test: Agonist activity at human Gal4-PPARalpha transfected in HEK293T cells assessed as increase in mCherry fluorescence at 10 nM measured after 8 to 24 hrs by fluorescence microscopic analysis; type: cell-based; conditions: filed as agonist, time 8-24 hrs; how it was run: as §2
[11] = target: T4, Peroxisome proliferator-activated receptor alpha (Homo sapiens); test: Agonist activity at human Gal4-PPARalpha transfected in HEK293T cells assessed as increase in mCherry fluorescence at 10 nM incubated for 40 hrs by fluorescence microscopic analysis; type: cell-based; how it was run: as §3
[12] = Microsomal stability in Sprague-Dawley rat liver microsomes assessed as half life at 10 uM measured up to 60 mins in presence of NADPH regenerating system by HPLC-UV analysis; type: ADME, Microsome
How it was run: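 Compound at 10 μM final, preincubated 5 min at 37 °C in 0.1 M phosphate pH 7.4 with NADPH-regenerating system. Reaction started with Sprague-Dawley rat liver microsomes and stopped with cold methanol at 0, 15, 30 and 60 min. Remaining compound measured by HPLC-UV at 254/280 nm against external calibration. Controls run without NADPH and with heat-inactivated microsomes. Half-life from log-linear fit. Three independent runs.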

[13] = target: T4, Peroxisome proliferator-activated receptor alpha (Homo sapiens); test: Agonist activity at human Gal4-PPARalpha transfected in HEK293T cells assessed as increase in mCherry fluorescence at 300 nM incubated for 40 hrs by fluorescence microscopic analysis; type: cell-based; conditions: filed as agonist; how it was run: as §3
[14] = target: T4, Peroxisome proliferator-activated receptor alpha (Homo sapiens); test: Agonist activity at human Gal4-PPARalpha transfected in HEK293T cells assessed as increase in mCherry fluorescence at 10 nM incubated for 8 hrs followed by irradiation with 365 nm UV light for 3 mins by fluorescence microscopic analysis; type: cell-based; how it was run: as §2

Row | Compound | max activation ([1]; filed as agonist) [%] | EC50 [2] [nM] | EC50 [3] [nM] | max activation ([4]; filed as agonist) [%] | EC50 [5] [nM] | max activation [1] [%] | max activation [4] [%] | further results
1 | Cc1ccc(/N=N/c2ccc(OCCc3ccc(OC(C)(C)C(=O)O)cc3)c(C(F)(F)F)c2)cc1 | 43 | 1200 | 70 | 87 | 113 | – | – | –
2 | CC(C)(Oc1ccc(CCOc2ccc(/N=N/c3ccc(Cl)cc3)cc2)cc1)C(=O)O | – | 3200 | 790 | – | 8000 | 39 | 26 | –
3 | Cc1ccc(/N=N\c2ccc(OCCc3ccc(OC(C)(C)C(=O)O)cc3)c(Cl)c2)cc1 | – | – | 290 | 41 | 380 | 35 | – | Stability [6]: Stable
4 | CC(C)(Oc1ccc(COc2ccc(/N=N/c3ccccc3)cc2)cc1)C(=O)O | 40 | – | 3700 | 40 | 2800 | – | – | –
5 | Cc1ccc(/N=N/c2ccc(OCCc3ccc(OC(C)(C)C(=O)O)cc3)c(Cl)c2)cc1 | 65 | – | 40 | 76 | 120 | – | – | Stability [7]: Stable
6 | CC(C)(Oc1ccc(CCOc2ccc(/N=N\c3ccccc3)cc2Cl)cc1)C(=O)O | 44 | 920 | 40 | 45 | 350 | – | – | –
7 | Cc1ccc(/N=N\c2ccc(OCCc3ccc(OC(C)(C)C(=O)O)cc3)cc2)cc1 | – | > 10000 | 1100 | – | 3800 | 31 | 22 | –
8 | CC(C)(Oc1ccc(CCOc2ccc(/N=N/c3ccccc3)cc2)cc1)C(=O)O | 61 | 2670 | 1090 | – | 2200 | – | 31 | –
9 | CC(C)(Oc1ccc(CCOc2ccc(/N=N\c3ccc(Cl)cc3)cc2)cc1)C(=O)O | – | > 10000 | 1100 | – | 8100 | 28 | 24 | –
10 | CC(C)(Oc1ccc(CCOc2ccc(/N=N/c3ccccc3)cc2C(F)(F)F)cc1)C(=O)O | 45 | – | 9 | 46 | 140 | – | – | –
11 | Cc1cc(/N=N/c2ccccc2)ccc1OCCc1ccc(OC(C)(C)C(=O)O)cc1 | 45 | – | 7 | – | 540 | – | 38 | Activity [8]: Active; Stability [7]: Stable; Activity [9]: inactive; Activity [10]: Active; Activity ([11]; filed as agonist): Active; half-life at 10 µM [12]: 1.72 h; Activity [13]: Active
12 | Cc1ccc(/N=N\c2ccc(OCCc3ccc(OC(C)(C)C(=O)O)cc3)c(C(F)(F)F)c2)cc1 | 40 | 1300 | 190 | 41 | 410 | – | – | –
13 | CC(C)c1ccc(/N=N/c2ccc(OCCc3ccc(OC(C)(C)C(=O)O)cc3)cc2)cc1 | 40 | – | 470 | – | 1770 | – | 25 | –
14 | Cc1cc(/N=N\c2ccccc2)ccc1OCCc1ccc(OC(C)(C)C(=O)O)cc1 | 41 | – | 240 | 43 | 3000 | – | – | Activity [9]: inactive; Stability [6]: Stable; Activity [11]: inactive; Activity [13]: Active; Activity [14]: inactive
15 | CC(C)(Oc1ccc(CCOc2ccc(/N=N\c3ccccc3)cc2)cc1)C(=O)O | – | 6000 | 800 | – | 6000 | 34 | 29 | –
16 | CC(C)(Oc1ccc(COc2ccc(/N=N\c3ccccc3)cc2)cc1)C(=O)O | – | – | 3500 | – | 4100 | 26 | 28 | –
17 | CC(C)(Oc1ccc(CCOc2ccc(/N=N/c3ccccc3)cc2Cl)cc1)C(=O)O | 46 | 820 | 29 | 49 | 240 | – | – | –
18 | Cc1ccc(/N=N\c2ccc(OCCc3ccc(OC(C)(C)C(=O)O)cc3)c(C)c2)cc1 | – | 1200 | 640 | – | 800 | 32 | 26 | –
19 | CC(C)c1ccc(/N=N\c2ccc(OCCc3ccc(OC(C)(C)C(=O)O)cc3)cc2)cc1 | – | – | 280 | – | 3400 | 22 | 19 | –
20 | Cc1ccc(/N=N/c2ccc(OCCc3ccc(OC(C)(C)C(=O)O)cc3)c(C)c2)cc1 | 47 | 2300 | 36 | – | 120 | – | 34 | –
21 | CC(C)(Oc1ccc(CCOc2ccc(/N=N\c3ccccc3)cc2C(F)(F)F)cc1)C(=O)O | – | – | 71 | 42 | 310 | 37 | – | –
